Results on 2 molecules are retold here after PMC6688896 (Bioorganic & medicinal chemistry, 2018).

One data set deals with CCD841Co colonic cells. The data set can be described thus: Oxygen consumption rate, Seahorse XFp analyzer. The conditions noted are these: 1 μM, vs DMSO control media. It is filed as cell-based. In short, it runs like this:
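CCD841Co cells seeded at 8000 cells/well in XFp miniplates and attached overnight (37 °C, 5% CO2). Basal OCR recorded, then 1 μM test compound or DMSO in media added. Mito Stress Test followed with sequential 1 μM oligomycin, 1 μM FCCP, and 0.5 μM rotenone plus antimycin A. Mean ± SD, n = 2.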

For a further data set, the system named is pAMPK in CCD841Co cells. Briefly: Phospho-AMPK levels by Western blot. The class given is cell-based. The conditions noted are these: whole cell lysate, vs DMSO control. In short, it runs like this: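 CCD841Co cells grown in MEM with 1 mM pyruvate, non-essential amino acids, 10% FBS. Plated at 0.27 million/well on poly-D-lysine-coated 12-well plates and attached overnight. Medium replaced with test compound or DMSO diluted in DMEM with 2 mM pyruvate and 2 mM L-glutamine. Lysed in Laemmli buffer; immunoblotted for phospho-AMPK (Thr172) and total AMPK, β-actin loading control.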

A further data set relates to six CRC tumor cell lines. Briefly: MTS cell proliferation assay, panel of six CRC cell lines. It is filed as cell-based. Conditions: 72 h, read-out: IC50 values, range over the six CRC cell lines. In short, it runs like this: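 Six CRC lines, each in its own medium (Leibovitz's, McCoy's 5A, MEM or RPMI) with 10% FBS and penicillin-streptomycin. Seeded at 5000 cells/well, then exposed 72 h to test compound over 0.04–10 μM or 0.001–10 μM depending on compound. Viability by colorimetric MTS; IC50 from curve fitting.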
A general note: Tetrazolium dyes change colour on reduction, which living cells bring about.

Data set [1] can be described thus: Plasma pharmacokinetics after oral dose. It is filed as in vivo, NOD/SCID mice. Conditions: DK419 1 mg/kg oral, mice. Summed up: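 Test compound at 0.2 mg/mL in 10% N-methylpyrrolidinone/90% PEG300, single oral 1 mg/kg to NOD/SCID mice (n = 4). Serial tail-vein blood into heparin, pre-dose to 72 h. Plasma extracted with ethyl acetate plus an internal standard analog, then LC/MS/MS; calibration range 2.4 (LLOQ) to 1000 ng/mL. Parameters from compartmental (first-order absorption/elimination) and non-compartmental analysis.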

Another data set deals with CRC240 PDX tumors. Briefly: CRC240 PDX xenograft tumor growth. The class given is in vivo, NOD/SCID mice. The conditions noted are these: vs vehicle, n = 3. Summed up: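 CRC240 PDX tissue washed and minced in PBS at 150 mg/ml, 200 μl implanted in NOD/SCID flanks. At about 100 mm3, mice randomized and dosed orally once daily for 11 days with test compound suspended at […] in 10% 1-methyl-2-pyrrolidinone/90% PEG300, or vehicle. Tumor size and body weight on days 0, 4, 8, 11; mean ± SEM, n = 3; two-tailed Student's t test vs vehicle.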

The nature of data set [2]: Body weight in CRC240 PDX xenograft study. The conditions noted are these: DK419 1 mg/kg orally daily for 11 days, tumor-bearing NOD/SCID mice. It is filed as in vivo.
The subject of a further data set is HCT116 cells. Conditions: 0.5 and 1.5 μM; cited from earlier work.
For data set [3] the following is noted: Niclosamide 200 mg/kg oral, mice, plasma, non-compartmental, cited from earlier work.

Like-named read-outs stand apart in the source and are kept apart here.

In general, IC50 refers to the concentration needed to halve the response being measured. As a reminder, the CL/F is the apparent clearance, not corrected for the fraction that reaches the circulation. One may read the Vd/F as the apparent distribution volume after extravascular dosing. On to `O=C(Nc1ccc(C(F)(F)F)cc1)c1cc(Cl)cc2nc(C(F)(F)F)[nH]c12` [DK419, 6-chloro-2-(trifluoromethyl)-N-(4-(trifluoromethyl)phenyl)-1H-benzo[d]imidazole-4-carboxamide], for which the oxygen consumption rate entry with CCD841Co colonic cells was “increases the rate of oxygen consumption”. Besides, the “pAMPK levels by Western blot” value with pAMPK in CCD841Co cells is given as “increased the levels of pAMPK”. Besides, in the data set on six CRC tumor cell lines, the IC50 was in the range of 70 to 360 nM. In data set [1], the “time for which plasma levels were sustained” value is reported as “more than 24 hours”. Besides, in data set [1] (plasma, compartmental), the AUCinf was 16300 ng·h/mL (per kg BW), the AUCinf/DOSE was 16.3 µg·h/mL (per mg), the CL/F was 0.06 L/h (per kg BW) and the Vd/F was 0.98 L (per kg BW). In data set [1] (plasma, non-compartmental), the AUCinf was 16900 ng·h/mL (per kg BW), the AUCinf/DOSE was 16.9 µg·h/mL (per mg), the CL/F is given as 0.06 L/h (per kg BW) and the “Vd/F (Vz)” value is given as 0.80 (Vz) L (per kg BW). Besides, the AUC0-LAST in data set [1] (plasma, non-compartmental, 0–72 h) is 16.8 ( 0–72 h) h μg/mL (per kg BW). Besides, the “growth of CRC240 PDX tumors (tumor volume)” value in the data set on CRC240 PDX tumors (DK419 1 mg/kg orally daily for 11 days) is on record as “inhibited the growth of CRC240 PDX tumors compared to vehicle control”. In addition, the body weight entry in data set [2] was “Neither DK419 nor Niclosamide produced a change in body weight”.

For the molecule `O=C(Nc1ccc([N+](=O)[O-])cc1Cl)c1cc(Cl)ccc1O` [Niclosamide, reference compound], the oxygen consumption rate result was “increases the oxygen consumption rate” in the data set with CCD841Co colonic cells and “caused oxygen consumption rate to increase” with HCT116 cells. In addition, the “pAMPK levels by Western blot” value in the data set on pAMPK in CCD841Co cells is “increased pAMPK levels versus control”. In addition, the IC50 in the data set on six CRC tumor cell lines lay in the range of 110 to 2390 nM. In addition, the “growth of CRC240 PDX tumors (tumor volume)” value in the data set on CRC240 PDX tumors (Niclosamide 72 mg/kg orally daily for 11 days) was “inhibited tumor growth”. The AUC0-LAST in data set [3] (0–24 h) is reported as 1.01 ( 0–24 h) h μg/mL (per kg BW). For the same molecule, the AUCinf in data set [3] was 1020 ng·h/mL (per kg BW).
